Sampled rows, rich in hits. Any-hit rate of the full collection: about 5.4%.
Mdm2 MdmX PPI – human Mdm2/MdmX binding inhibition | inhibition, % at 8 µM | SaOS-2 split-luciferase Mdm2/MdmX complementation, luminescence | O15151+Q00987 | 330,000 tested, 3% active | AID 485346;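 active means inhibition of at least 50% at 8 µM in the primary screen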
Target sequence (O15151 whole entry, looked up): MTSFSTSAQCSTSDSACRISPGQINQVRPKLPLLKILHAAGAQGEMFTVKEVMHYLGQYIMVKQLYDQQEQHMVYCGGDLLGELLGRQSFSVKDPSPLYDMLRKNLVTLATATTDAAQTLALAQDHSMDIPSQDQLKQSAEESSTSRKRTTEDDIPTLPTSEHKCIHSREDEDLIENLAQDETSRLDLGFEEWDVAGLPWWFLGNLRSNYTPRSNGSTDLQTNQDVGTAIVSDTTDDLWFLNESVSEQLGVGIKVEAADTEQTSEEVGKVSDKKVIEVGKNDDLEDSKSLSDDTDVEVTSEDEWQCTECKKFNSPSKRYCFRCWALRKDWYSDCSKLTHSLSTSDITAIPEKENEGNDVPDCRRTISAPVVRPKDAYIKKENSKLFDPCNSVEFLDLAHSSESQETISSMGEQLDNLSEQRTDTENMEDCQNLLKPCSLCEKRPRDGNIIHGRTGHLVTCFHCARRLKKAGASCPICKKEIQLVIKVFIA
Target sequence (Q00987 whole entry, looked up): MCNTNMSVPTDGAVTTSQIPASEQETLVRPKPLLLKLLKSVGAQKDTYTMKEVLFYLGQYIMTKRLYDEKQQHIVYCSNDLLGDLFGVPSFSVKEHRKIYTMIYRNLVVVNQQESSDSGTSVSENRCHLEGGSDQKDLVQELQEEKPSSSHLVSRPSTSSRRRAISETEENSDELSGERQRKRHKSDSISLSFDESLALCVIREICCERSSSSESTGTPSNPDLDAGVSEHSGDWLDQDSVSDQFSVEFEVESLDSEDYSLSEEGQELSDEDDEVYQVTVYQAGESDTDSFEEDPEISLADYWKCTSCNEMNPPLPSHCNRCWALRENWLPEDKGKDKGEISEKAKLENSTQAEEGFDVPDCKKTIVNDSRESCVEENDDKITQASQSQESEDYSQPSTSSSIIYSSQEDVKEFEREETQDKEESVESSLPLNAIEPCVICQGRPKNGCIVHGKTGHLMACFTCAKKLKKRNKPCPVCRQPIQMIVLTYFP
CSC inhib – cancer stem cell inhibition | cancer stem cell-like cells viability, luminescence | inhibition, % at 7.5 µM | 300,000 tested, 1.1% active; in the data active means inhibition above about 75%; tested in HMLE shEcad cells
SKKanGAS inh – SKKanGAS growth inhibition; inhibition, % at 7.5 µM; 300,000 tested, 1.3% active; S. pyogenes SKKanGAS, kanamycin growth, BacTiter-Glo, 6 h;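 active means mean replicate score, as percent of positive control median, at least 50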;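 further: strain carries kanamycin resistance gene driven by streptokinase promoter and grows in 40 µg/ml kanamycin; loss of luminescence reflects streptokinase promoter inhibition or plain growth inhibition; 0% = median of DMSO wells and 100% = positive control at its reference dose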
T cruzi inh – blocks replication of Trypanosoma cruzi; 300,000 tested, 1.4% active; T. cruzi beta-gal in NIH3T3, luminescence, 90 h; inhibition, % (no concentration beside the values); AID 1885;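 active means mean inhibition across valid replicates above about 55%, limit read from the data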;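 further: signal also drops with host cell toxicity which is not excluded here; 0% = plate median of DMSO wells and 100% = zero luminescence signal; higher percent means less beta-gal luminescence so fewer parasites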
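Incubation – ≥90 h infection period, 3 h prior cell attachment · System – NIH/3T3 fibroblasts plus reporter T. cruzi · Doses – compound pinned at 50 nL/well, DMSO · Read-out basis – percent inhibition of parasite-derived β-gal signal · Signal – luminescent β-galactosidase signal after 60 min lysis · Also added – 5000 T. cruzi trypomastigotes/well · Medium – Low-serum DMEM with 2% FBS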
aSyn UTR inh – MLPCN primary screen, SNCA 5' untranslated region; alpha-synuclein 5'UTR reporter, inhibitor activity; inhibition, % (tested at 7.5 µM); 300,000 tested, 0.82% active; in the data active means inhibition above about 60%;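 further: H4 neuroglioblastoma cells stably carrying SNCA 5'UTR luciferase fusion; 0% = DMSO wells and 100% = positive control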
* hit, by the source's call; ? = inconclusive; nt = no result given.

SMILES	Mdm2 MdmX PPI	CSC inhib	SKKanGAS inh	T cruzi inh	aSyn UTR inh
CNC(=O)c1cn(-c2ccc(Cl)cc2)c(=O)c2ccccc12	14	2	-1	10	9
Cc1cc(Nc2ccccc2)c2c([N+](=O)[O-])ccc(C)c2n1	19	8	22	61*	27
CCO[C@@H]1OC(C(N)=O)=C[C@H](c2coc3ccccc3c2=O)[C@H]1CCCO	5	-4	4	-27	2
Cc1c(/C=N/O)sc2ccccc12	5	-6	12	-5	-1
Nc1nonc1-n1nnc(C(=O)N/N=C/c2cccc(F)c2)c1-c1ccc2c(c1)OCO2	-8	-3	-3	-7	1
OCc1cccc(Nc2ncnc3sc4c(c23)CCCCC4)c1	15	20	-1	12	12
COc1ccc(NC(C)=[N+](C)CCNS(=O)(=O)c2ccc(Cl)cc2)cc1Cl	19	7	-3	58*	-37
COc1cccc(OC)c1C(=O)NCCOc1cc(C)cc(C)c1	18	-3	-1	1	17
COc1ccc(CN2CCNC(=O)C2CC(=O)N(C)CCC2CCOCC2)c(OC)c1 (configuration not stated)	12	7	-3	4	8
Cc1onc(-c2c(F)cccc2Cl)c1C(=O)Nc1cccc(S(=O)(=O)N2CCOCC2)c1	20	5	nt	nt	nt
Cc1nn(C)c2ncc(C(=O)c3ccccc3O)cc12	13	3	3	-13	19
CC1(C)CC(c2nc(-c3ccc(Cl)cc3)cs2)CCS1 (configuration not stated)	5	28	65*	8	12
CCOC(=O)N/N=C\c1ccc([N+](=O)[O-])o1	10	2	7	75*	16
COc1ccc(OC)c(NC(=O)C(=O)NNC(=O)COc2ccc(Br)cc2C)c1	18	23	121*	-8	-7
O=C(NNC(=S)NC(=O)c1cccs1)c1ccc(NC(=O)c2ccccc2)cc1	13	11	92*	9	37
COc1ccc(C2CC(c3ccccc3)=NN2C(=O)c2cccs2)cc1 (configuration not stated)	-36	13	59*	22	-92
Cc1ccc(/C=C2\SC(=S)N(c3cccnc3)C2=O)o1	-13	17	0	62*	-2
CCc1ccc(-c2nc(NC(=S)NC(=O)c3cccs3)sc2C)cc1	48	-6	4	6	-36
C=CCNC(=S)NNC(=O)c1ccccc1OCC	16	-11	-2	-2	-16
CC(C)C(=O)N1CCN(c2ccccc2NC(=O)c2ccc([N+](=O)[O-])o2)CC1	14	5	3	56*	-27
Cc1ccc(C)c(OCC(=O)Nc2c[nH]c(=O)[nH]c2=O)c1	21	-7	-4	-6	81*
O=C(CSc1nc(=O)n2ccccc2n1)N1N=C(c2cccs2)CC1c1ccc(F)cc1 (configuration not stated)	21	-2	-10	58*	20
COc1ccc(S(=O)(=O)N2CCOC2CNC(=O)C(=O)NCc2ccccc2Cl)cc1 (configuration not stated)	20	-1	52*	2	5
CC(=O)Nc1ccc(-n2c(=O)c3ccccc3c3ccccc3c2=O)cc1	-12	-7	0	-11	-1
C[C@H](NC(=O)c1nc[nH]c1C(=O)N[C@@H](Cc1ccccc1)C(=O)OC(C)(C)C)C(=O)OC(C)(C)C	26	nt	7	25	28
Cc1cc(C(=O)NNc2ccc(F)cc2)no1	6	96*	5	16	26
O=C(NC1CCN(Cc2ccccc2)CC1)c1ccc2c(c1)[nH]c(=O)n2Cc1ccc(F)cc1	41	5	-7	58*	14
C[C@H](CO)N1C[C@H](C)[C@@H](CN(C)S(=O)(=O)c2cn(C)cn2)Oc2ccc(NC(=O)Cn3cnnn3)cc2C1=O	5	-14	nt	nt	nt
O=C(Nc1nccs1)c1sc2ccccc2c1Cl	-98	40	50*	6	?
C/C(=N/NS(=O)(=O)c1ccc(Cl)cc1)c1cccc(NC(=O)c2ccc(Cl)cc2Cl)c1	-10	16	64*	nt	-20

Assay outcomes from PubChem BioAssay.
